Source: PubChem
NR2E3 ag-1: NR2E3 agonists in two-hybrid cells, primary screen, cell-based, luminescence, CHO-S, Gal4-NCOR/VP16-NR2E3; Photoreceptor-specific nuclear receptor (Homo sapiens), Q9Y5X4; luciferase; inhibition of corepressor binding, % at 3.98 µM; 0.35% of 360,000 active;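 active means inhibition above the mean of all tested compounds plus 3 SD, cut at about 70% in these data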;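 further: 0% = DMSO with NR2E3 transfected cells and 100% = cells lacking NR2E3 construct; higher means lower luciferase signal from less NR2E3 corepressor binding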
NR2E3 ag-2: inhibitors of NR2E3-RetCOR corepressor binding, primary screen, NR2E3 agonist project, biochemical, TR-FRET, GST-NR2E3, biotin-RetCOR. Photoreceptor-specific nuclear receptor (Homo sapiens), Q9Y5X4. 1536-well. inhibition of corepressor binding, % at 4.78 µM. 0.12% of 320,000 active. AID 2300, 2010;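 active means percent inhibition above the cutoff of mean plus 3 SD of all tested compounds, set per screening campaign, cut at about 20% in these data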;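 further: 0% = DMSO wells and 100% = biotin wells as full block of FRET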
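System: GST-tagged NR2E3 plus biotinylated RetCOR corepressor; Amount: 1.35 nM GST-tagged NR2E3 final; Dosing: single nominal compound dose of 4.8 µM; Schedule: 5 h incubation at 4 °C; Technique: TR-FRET with europium anti-GST and streptavidin-D2, 340 nm excitation; Controls: biotin wells as high control, 0.6% DMSO wells as low control.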
PG9 Ab binder: binders of HIV-1 gp120 antibody PG9, primary screen, biochemical, TR-FRET; TR-FRET gp120-PG9 antibody binding; inhibition, % at 6.7 µM; HIV-1 gp120 / PG9 antibody interaction; 0.43% of 360,000 active; in the data active means inhibition above about 8.5%
Neddylation inh: inhibitors of cullin neddylation, primary screen, biochemical, TR-FRET, uHTS, NAE and Ubc12 | 0.58% of 360,000 active | NEDD8-conjugating enzyme Ubc12 (Homo sapiens) + NEDD8-activating enzyme E1 regulatory … | calls only at 25 µM; in the data active means inhibition above about 36%
Target sequence (P61081 whole entry, looked up): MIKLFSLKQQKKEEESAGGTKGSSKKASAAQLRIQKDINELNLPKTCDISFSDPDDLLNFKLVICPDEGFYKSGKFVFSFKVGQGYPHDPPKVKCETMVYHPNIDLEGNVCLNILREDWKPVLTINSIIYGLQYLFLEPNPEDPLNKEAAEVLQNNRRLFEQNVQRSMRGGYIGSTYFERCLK
Target sequence (Q13564 whole entry, looked up): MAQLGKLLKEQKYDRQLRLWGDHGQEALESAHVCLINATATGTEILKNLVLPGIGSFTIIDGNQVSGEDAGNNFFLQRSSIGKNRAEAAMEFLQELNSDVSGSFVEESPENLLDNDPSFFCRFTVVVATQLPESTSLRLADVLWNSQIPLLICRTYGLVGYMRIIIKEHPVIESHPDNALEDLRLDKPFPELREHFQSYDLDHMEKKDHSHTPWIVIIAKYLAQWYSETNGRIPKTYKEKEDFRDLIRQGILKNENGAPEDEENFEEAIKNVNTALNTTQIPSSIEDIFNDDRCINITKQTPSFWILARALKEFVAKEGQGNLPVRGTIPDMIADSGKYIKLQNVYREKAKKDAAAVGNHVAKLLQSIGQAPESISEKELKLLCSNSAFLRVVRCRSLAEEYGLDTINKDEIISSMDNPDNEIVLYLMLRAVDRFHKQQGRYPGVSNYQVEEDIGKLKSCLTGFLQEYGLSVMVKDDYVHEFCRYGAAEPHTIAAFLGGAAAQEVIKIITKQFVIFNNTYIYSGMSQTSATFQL
NR1D1 modulator: modulators of Rev-erb alpha DNA binding, primary screen, biochemical, FITC-DNA, fluorescence polarization, uHTS; AID 1259318, 2017; Nuclear receptor subfamily 1 group D member 1 (Homo sapiens), P20393; Rev-erbα–FITC-DNA binding, 90 min; 0.79% of 370,000 active; activity, % at 10 µM;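 active means activity above about 14%, limit read from the data; passing the limit was not always enough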;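 further: 0% = DMSO wells with 35 nM protein and 100% = DMSO wells with 750 nM protein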
NR1D1 mod conf: modulators of Rev-erb alpha DNA binding, confirmation, biochemical, FITC-DNA, fluorescence polarization, single point; shares compounds with NR1D1 modulator; 90 min; activation, % at 25 µM; 61% of 3,000 active;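 active means activation at or above a set limit, or at least 3 SD above the negative control mean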;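 further: 0% = 35 nM protein with DMSO and 100% = 750 nM protein high control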
RORg counter: modulation of RORgamma DNA binding, dose response, counter-screen for Rev-erb alpha modulator project, biochemical, fluorescence polarization, FITC-DNA | AID 1259320, 2017 | purified RORgamma protein-FITC-DNA binding | IC50, µM | shares compounds with NR1D1 modulator | 8% of 910 active;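 active means Compounds whose fitted half-maximal concentration for disrupting protein-DNA binding is below 10 micromolar; the record names Rev-erb in its text, so the target is in doubt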
Starred values were filed as active, the others as inactive; i = inactive; x = no result given. The list is not random: actives were taken first. Their share in the collection is about 2%.

SMILES	NR2E3 ag-1	NR2E3 ag-2	PG9 Ab binder	Neddylation inh	NR1D1 modulator	NR1D1 mod conf	RORg counter
CC[n+]1ccc(/C=C/c2c[nH]c3ccccc23)cc1	3.6	-0.2	-8.7	i	133.6*	130.9*	>40
COc1ccc(-c2sc3cc4c(cc3c2-c2ccc3c(c2)OCCO3)OCO4)cc1	-26.3	x	0.0	i	17.8*	1.6	x
O=C(CCSc1nnc2scc(-c3ccccc3)n12)Nc1nc(-c2ccccc2)ns1	-7.3	-2.4	0.2	i	24.0*	46.2*	>40
CCN(CC)c1ccc(/C=N/NC(=O)c2ccc(Br)o2)cc1	-94.9	-4.8	-5.9	x	-2.5	x	x
CCCCCCCCCCC[C@@H](C[C@H]1OC(=O)[C@H]1CCCCCC)OC(=O)[C@@H](CC(C)C)NC=O	x	x	x	x	-6.5	x	x
CSc1nnc(N2C(=O)C(O)=C(C(=O)c3ccco3)C2c2cccc(Cl)c2)s1 (stereo not given)	-46.2	9.6	0.3	i	30.6*	29.3*	>40
O=[N+]([O-])c1ccccc1S(=O)(=O)N1CCC(c2cn3ccccc3n2)CC1	x	x	x	x	-3.8	x	x
CCOc1ccc(CCNC(=O)COC(=O)C2=NNC(=O)CC2)cc1OCC	12.0	-1.6	1.7	i	-5.0	x	x
COC(=O)c1cc(COc2ccc3c(c2)oc(=O)c2ccccc23)c(C)o1	-6.6	-2.2	1.6	i	28.9*	23.6*	x
CC(=O)CC[C@@H]1CC[C@]2(CCCN(S(=O)(=O)C3CCCCC3)C2)O1	x	x	x	x	-1.7	x	x
Cc1ccc(NC(=O)c2cc(-c3ccc4c(c3)OCO4)on2)cc1	-29.2	1.1	0.5	i	10.9	x	x
COc1cc2ccnc(C=O)c2cc1OC	-32.7	x	x	i	x	x	x
COc1ccc(-c2nnc(-c3cc4ccccc4oc3=O)o2)cc1	1.0	-2.4	-0.1	x	24.4*	24.0*	x
C=CCSc1nc(N)c(C(=O)Nc2ccccc2OC)cc1C(=O)Nc1ccccc1	3.0	-3.0	2.6	x	19.7*	14.9	x
CC(C)Oc1cc(F)ccc1-c1cc(C(=O)NC2CCCCC2)[nH]n1	-44.2	x	0.2	i	-10.5	x	x
CCc1ccc(CN(C)C(=O)c2cc(COc3cncc(Cl)c3)on2)cc1	-22.4	x	-0.8	i	-4.9	x	x
COc1ccc(-c2ccc3sc4ccccc4c(=O)c3c2)cn1	-131.0	1.8	-0.3	i	58.0*	61.1*	>40
CCN(CC)C(=O)c1ccc2c(=O)n(Cc3cccc(Br)c3)c(=S)[nH]c2c1	x	0.3	2.6	x	33.3*	13.1	x
CCCCCc1ccc(NC(=O)OCCCN2CCC3(CCC(c4ccccc4)CC3)C2=O)cc1 (stereo not given)	x	x	x	x	-0.9	x	x
O=C(CSc1nc(C2CC2)nc2sc3c(c12)CCCC3)NCc1ccco1	-37.6	1.0	0.5	i	26.6*	11.1	x
CCN1C(=O)C(=CC=CN(C)c2ccccc2)SC1=S	-96.0	x	-1.9	i	42.5*	45.9*	>40
COc1ccc2cc(C(=O)COC(=O)COc3ccc4c(C)cc(=O)oc4c3)ccc2c1	2.9	2.8	0.6	i	85.2*	52.3*	>40
CSc1cc(-c2ccc(Cl)cc2)n(Cc2ccccc2)c(=O)c1C#N	-5.7	5.7	-4.0	i	31.6*	13.6	x
CCOC(=O)C1CCN(C(=O)CCc2nnc3ccc(N4CCC(C)CC4)nn23)CC1	8.3	-1.4	0.7	i	0.1	x	x
Cc1cc(NC(=O)CSc2nc3c(C)c(C)ccc3cc2C)no1	16.4	-2.5	-1.8	i	24.6*	15.1	x
SMILES	NR2E3 ag-1	NR2E3 ag-2	PG9 Ab binder	Neddylation inh	NR1D1 modulator	NR1D1 mod conf	RORg counter
CCCCNC(=S)N/N=C/c1cccc(OCC)c1O	-6.6	0.6	0.8	i	1.2	x	x
Cc1ccc(NC(=O)CN2C(=O)NC3(CCCC3)C2=O)c(Cl)c1	-30.7	3.1	1.4	i	4.2	x	x
O=C1c2cnc3nc(SCc4cccc(Cl)c4)nn3c2CC2c3ccccc3CCN12 (stereo not given)	-18.4	-2.1	-2.4	i	33.5*	10.8	x
CC(=O)N1CCN(c2ccc(N3CCN(C(C)=O)[C@H](C)C3)c(C)c2)[C@H](C)C1	x	x	-0.7	x	-0.5	x	x
C1=Cc2cccc(OCC3CNCCO3)c2C1 (stereo not given)	x	x	x	x	1.0	x	x
O=C(CCc1ccccc1)NC(=S)Nc1ccc2c(c1)C(=O)OC2	-26.6	-6.2	8.2	i	30.7*	30.1*	x
Cc1cccc(-c2nnn3c2nc(NCCc2ccc(S(N)(=O)=O)cc2)c2ccccc23)c1	-13.5	4.8	1.2	i	78.3*	56.2*	i
CC1(C(=O)Nc2cccc3ccccc23)CCN1C(=O)Cc1ccccc1Cl (stereo not given)	3.4	x	-0.2	i	-1.3	x	x
Cc1ccccc1Cn1cc(CN2[C@@H](C)COc3cc(Br)ccc3S2(=O)=O)nn1	x	x	x	x	0.0	x	x
CCOc1ccc(-c2nnc3ccc(SCC(=O)Nc4nc5ccc(C)cc5s4)nn23)cc1	-2.1	1.9	1.8	i	33.8*	33.6*	>40
Cc1ccc(-c2nnn3c2nc(NCCc2ccc(S(N)(=O)=O)cc2)c2ccccc23)cc1	-10.9	2.0	4.0	i	48.3*	29.8*	x
O=C1/C(=C\c2c(NCCOCCO)nc3ccccn3c2=O)SC(=S)N1Cc1ccco1	-11.1	-0.3	-1.7	i	32.8*	11.3	x
C1COC(NC(C2CC2)C2CC2)=N1	9.1	1.1	-0.3	i	16.7*	-6.8	x
COc1ccccc1-n1c(SCC(=O)N(C)C)nnc1-c1ccco1	-3.2	x	-1.7	i	-2.3	x	x
NS(=O)(=O)c1ccc(Nc2ccc([N+](=O)[O-])c3nonc23)cc1	-14.4	-1.0	-6.7	i	26.7*	16.7	x
Cc1ccc(CNC(=O)OC(C)(C)C)c(/C=C/S(=O)(=O)NC2CCCC2)c1	x	x	x	x	-3.1	x	x
CCOc1ccc(CNC(=O)C2CCN(c3nnc(C)c4c(C)n(-c5ccc(C)cc5)nc34)CC2)cc1	-9.7	-135.8	2.2	i	32.6*	33.8*	>40
COc1cc(C(=O)NCC(=O)NCCN2C(=O)S/C(=C\c3ccccc3Cl)C2=O)cc(OC)c1OC	11.6	-1.1	0.9	i	-2.9	x	x
O=C(CNC(=O)c1sc2ccccc2c1Cl)NCc1ccccc1	-37.2	-7.8	-8.7	i	22.1*	11.3	x
